Compound activity (PubChem)
Hits are enriched below; roughly 2.7% of the tested compounds scored in any of these assays.
PLK1 PBD inh = Plk1 polo box domain binding inhibitors, primary screen, biochemical, fluorescence polarization. Serine/threonine-protein kinase PLK1 (Homo sapiens), P53350. Plk1 PBD phosphopeptide binding. 97,000 tested, 0.13% active. inhibition, %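 (tested at about 20 µM)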; in the data active means inhibition above about 34%, passing the limit was not always enough
Target sequence (P53350 whole entry, looked up, the tested form may be a part): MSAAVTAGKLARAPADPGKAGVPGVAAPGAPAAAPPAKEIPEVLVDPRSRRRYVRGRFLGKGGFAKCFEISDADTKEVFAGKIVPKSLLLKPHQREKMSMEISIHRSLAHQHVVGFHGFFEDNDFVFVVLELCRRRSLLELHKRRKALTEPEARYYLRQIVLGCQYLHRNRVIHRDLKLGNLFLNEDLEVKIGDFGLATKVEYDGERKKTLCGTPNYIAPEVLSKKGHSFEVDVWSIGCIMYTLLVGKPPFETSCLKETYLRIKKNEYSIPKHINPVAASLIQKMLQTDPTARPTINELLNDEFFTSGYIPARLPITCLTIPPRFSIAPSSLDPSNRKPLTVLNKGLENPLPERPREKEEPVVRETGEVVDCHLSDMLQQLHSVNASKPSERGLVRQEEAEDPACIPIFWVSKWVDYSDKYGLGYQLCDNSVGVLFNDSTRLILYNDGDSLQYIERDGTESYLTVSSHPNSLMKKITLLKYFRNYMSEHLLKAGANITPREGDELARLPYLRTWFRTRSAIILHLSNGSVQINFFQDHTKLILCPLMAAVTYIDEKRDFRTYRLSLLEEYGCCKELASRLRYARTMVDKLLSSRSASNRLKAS
PTPN22 act = LYP phosphatase activators, primary screen, biochemical, DiFMUP fluorescence, 2 µM. Tyrosine-protein phosphatase non-receptor type 22 (Homo sapiens), Q9Y2R2. recombinant LYP; 0 = plate median, 100 = signal doubled. activation, % at 2 µM. 96,000 tested, 0.11% active;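 active means activation at 2 µM above a set limit, the mean plus 5 SD, cut at about 37% in these data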
PTPN22 inh 2 = PTPN22 phosphatase inhibitors, primary screen, biochemical, DiFMUP fluorescence, 2 µM; Tyrosine-protein phosphatase non-receptor type 22 (Homo sapiens), Q9Y2R2; recombinant LYP catalytic domain; inhibition, % at 2 µM; 96,000 tested, 0.21% active;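 active means inhibition at 2 µM at or above a set limit, the screen mean plus 3 SD, cut at about 24% in these data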;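 further: 0% = DMSO with enzyme and 100% = enzyme fully blocked by orthovanadate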
PLK1 kinase inh = human PLK1 kinase inhibitors, primary screen, biochemical, TR-FRET; Serine/threonine-protein kinase PLK1 (Homo sapiens), P53350; recombinant PLK1 kinase, TR-FRET peptide phosphorylation; inhibition, % at 10 µM; 97,000 tested, 0.53% active;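 active means inhibition of 50% or more in the single-concentration screen; inactive means inhibition below 50%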;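 further: 0% = DMSO max control and 100% = H-89 dihydrochloride min control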
PLAP act = PLAP enzyme activators, biochemical, luminescence, HTS; Alkaline phosphatase, placental type (Homo sapiens), P05187; activation fold at 20 µM; 96,000 tested, 1.2% active; purified PLAP enzyme, luminescent substrate read-out; stronger effect = higher value; in the data active means activation fold above about 2
HIV Rev-RRE inh = HIV-1 Rev-RRE binding inhibitors, primary screen, biochemical, FRET, protein-RNA interaction; P05866; Rev peptide-RRE RNA binding; inhibition, % at 8 µM; 97,000 tested, 0.79% active; AID 704, 2007;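 active means inhibition above the screen-wide mean plus 3 SD, cut at about 35% in these data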;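 further: 0% = median DMSO wells and 100% = median Neomycin B control wells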
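Assay system: Rev peptide and RRE RNA, both fluorescently labelled; times: 5 min preincubation and 15 min binding, 25 °C; detection: FRET, ex 480 nm, em 540 and 671 nm; read-out basis: % inhibition from 671/540 nm acceptor-to-donor ratio, scaled between controls; benchmarks: DMSO low control, neomycin B high control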
* hit, by the source's call; · = not tested or not shown; [ ] = another dose, or the depositor's remark.

SMILES	PLK1 PBD inh	PTPN22 act	PTPN22 inh 2	PLK1 kinase inh	PLAP act	HIV Rev-RRE inh
O=C(OCCCCN1C(=O)c2ccccc2C1=O)c1ccc(S(=O)(=O)N2CCCC2)cc1	·	·	·	·	1	·
O=C(O)c1ccc(COc2cccc(CO)c2)cc1	18	8	-14	-5	1	4
CCOC(=O)C1=C(C)NC(SC)=NC1c1ccc(OC)cc1 (stereo not given)	9	-5	6	-8	·	6
C=CCNC(=S)NNC(=O)CCC(O)CCCCC (stereo not given)	27	-1	0	-8	2.4*	2
C/C(=N\NC(=O)C1CCCN(S(=O)(=O)c2ccccc2)C1)c1ccccn1 (stereo not given)	5	0	4	-19	2*	4
Cc1nnc2sc(-c3ccc(NC(=O)c4ccc(-c5ccc(Cl)cc5Cl)o4)cc3)nn12	-10	-32	32*	-19	·	19
Cc1onc(-c2c(F)cccc2Cl)c1C(=O)Nc1nc2ccccc2[nH]1	15	1	2	-11	2*	10
COc1ccccc1CNC(=O)Cn1cnc2ccccc2c1=O	·	·	·	·	0.8	·
Cc1nn(C(C)C(=O)NNC(=S)Nc2ccc(Cl)cc2)c(C)c1[N+](=O)[O-] (stereo not given)	9	-12	14	-14	2.4*	2
CC1CN(Cc2nc3c(c(=O)[nH]c(=O)n3C)n2CC(N)=O)CC(C)O1 (stereo not given)	8	4	-4	51*	1	-1
CC(=O)Nc1ccc(Nc2ncnc3c2cnn3-c2ccc(C)cc2C)cc1	-6	-10	8	0	2*	10
Oc1oc(-c2ccccc2)nc1C=Nc1ccccc1	-14	6	-3	-13	0.9	3
CC1Cc2ccccc2N1C(=O)C1CCCN(S(=O)(=O)c2cccc3cccnc23)C1 (stereo not given)	22	·	·	55*	1.5	10
CCOC(=O)C1=C(C)NC(=O)CC1c1cc2c(cc1Br)OCO2 (stereo not given)	·	·	·	·	1	·
Cc1ccc(/C=C(\C#N)C(=O)Nc2c(C)cccc2C)s1	-19	8	-10	-6	0.8	19
O=C(c1ccc(Br)s1)N1CCN(C/C=C/c2ccccc2)CC1	1	1	-2	-4	2*	9
CCCCNc1ccccc1C(=O)OCC(=O)Nc1ccc(S(N)(=O)=O)cc1	-3	2	-4	-11	2.1*	8
COC(=O)C1=NN(c2ccc(C)cc2)C2(S1)SC(C(C)=O)=C(C)N2c1ccccc1 (stereo not given)	4	2	-1	-6	1.1	37*
O=C1/C(=C/Nc2ccc3c(c2)OCO3)CCc2ccccc21	1	-3	2	2	0.5	46*
N#CCCn1cc(C(CC(=O)c2ccc(Br)cc2)C(=O)O)c2ccccc21 (stereo not given)	-10	·	·	56*	1.4	4
Cc1ccccc1Nc1nc(Nc2ccccc2C)nc(SC2=NCCS2)n1	25	-9	11	-2	1.1	-1
Cc1ccc(-c2ccc(/C=N\NC(=O)C3C(=O)NCC3c3ccccc3)o2)cc1Cl (stereo not given)	0	-5	1	-13	2.1*	1
Cn1c(=O)oc2cc(S(=O)(=O)NCC3CCCO3)ccc21 (stereo not given)	16	-1	0	-8	·	53*
Cn1c(-c2c(N)n(CCc3ccccc3)c3nc4ccccc4nc23)nc2ccccc21	12	-2	2	-19	2.1*	44*
CCc1ccc(/C(C)=N\Nc2ccc([N+](=O)[O-])cc2)cc1	13	-2	4	-10	0.7	52*
SMILES	PLK1 PBD inh	PTPN22 act	PTPN22 inh 2	PLK1 kinase inh	PLAP act	HIV Rev-RRE inh
Oc1ccccc1CNc1nc2ccccc2n1CCN1CCCCC1	·	·	·	·	1.3	·
O=C(Nc1ccccc1)N1CCN(c2ccc(C(F)(F)F)cn2)CC1	12	2	-2	-12	0.9	5
Cc1cccc(N=c2oc3cc(O)ccc3cc2C(N)=O)c1	-11	1	0	-11	0.8	47*
Fc1ccc(Nc2ncnc3sc4c(c23)CCC4)cc1	22	0	2	9	1.3	7
CCc1ccc(S(=O)(=O)NCc2cn3ccsc3n2)s1	·	·	·	·	0.9	·
Cc1[nH]n(-c2ccccc2)c(=O)c1Sc1ccc(Cl)cc1	-10	-7	11	-12	1	-2
CC(C)C(C(=O)Nc1sc2c(c1C#N)CCCCC2)N1C(=O)c2ccccc2C1=O (stereo not given)	38	-5	5	-14	1.1	7
CCOc1ccc(C2C(C(=O)c3ccco3)=C(O)C(=O)N2Cc2cccnc2)cc1 (stereo not given)	23	0	0	-7	1	-2
O=c1c2c(nc3cc(-c4ccc(F)cc4)[nH]n13)CCCC2	5	2	-4	1	0.9	3
COc1ccc(Cl)cc1-c1n[nH]c(=S)n1C1CCCCC1	-5	0	1	-4	2.4*	-4
Cc1nnc(N2C(=O)C(O)=C(C(=O)c3ccco3)C2c2ccc(F)cc2)s1 (stereo not given)	-12	-2	0	-2	1.2	52*
Cc1ccc(OCc2nc(-c3ccccn3)n[nH]2)cc1	-9	-6	7	-12	2.6*	2
COc1ccc(S(=O)(=O)NCc2ccccn2)c(Cl)c1Cl	15	-1	-3	-16	2.1*	5
O=C(NCc1ccccc1)c1n[nH]nc1-c1ccccc1O	·	·	·	·	2.9*	·
Nc1ccccc1C(=O)NNc1ncc(C(F)(F)F)cc1Cl	3	12	-9	-10	2*	-1
CCNC(=S)NNC(=O)c1cccn(Cc2ccc(Cl)cc2Cl)c1=O	5	-59	60*	-8	1.7	-1
CCOC(=O)CN1C(=O)C(Sc2n[nH]c(-c3ccccc3)n2)CCc2ccccc21 (stereo not given)	11	-18	18	-3	2*	5
CCOC(=O)c1c(C)oc2c1c(C(c1cccnc1)N1CCN(C)CC1)c(O)c1ccccc12 (stereo not given)	·	·	·	·	1.5	·
COCc1[nH]nc2c1C(c1ccccc1OC)C(C#N)=C(N)O2 (stereo not given)	·	·	·	·	1	·
CCOC(=O)CC(=O)CSc1nc2c(C)c(C)ccc2cc1C	20	-27	24*	-13	0.8	6
Cc1nc(Nc2nc3ccccc3o2)nc2c1CCC2	-25	-15	14	-7	2.7*	5
COc1ccc(OCCSc2ncnc3nc[nH]c23)cc1	18	8	-11	38	2*	4
O=C(CN1C(=O)C2C3C=CC(C3)C2C1=O)Nc1ccc2c(c1)OCCO2 (stereo not given)	1	-2	1	-21	1	7
CCOc1ccccc1NC(=O)CN(c1ccc(C)cc1)S(=O)(=O)c1c(C)noc1C	6	-24	27*	-19	0.9	8
